Tests used:
[1] = target: T1, GABA-A receptor; alpha-1/beta-2/gamma-2 (Homo sapiens) (UniProt P14867+P47870+P18507); test: Modulatory activity at human GABAA alpha-1-beta-2-gamma-2L receptor expressed in Xenopus laevis oocytes assessed as potentiation of GABA EC5-induced currents at 30 uM by two-electrode voltage clamp assay; assay type: cell-based; conditions: Oocyte
Method in brief: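 Stage V–VI oocytes were injected with 2–3 ng cRNA (α:β:γ 1:1:2) and kept 3–4 days at 16 °C in ND96 with pyruvate, theophylline and gentamycin. Two-electrode voltage clamp was run in ND96 at pH 7.5 with 3 M KCl electrodes. Test drug was co-applied with GABA EC5, with a 5–10 min washout between applications. Currents were normalised to a reference modulator at the same concentration on the same cell (n ≤ 5).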

[2] = target: T1, GABA-A receptor; alpha-1/beta-2/gamma-2 (Homo sapiens); test: Modulatory activity at human GABAA alpha-1-beta-2-gamma-2L receptor expressed in Xenopus laevis oocytes assessed as potentiation of GABA EC5-induced currents at 50 uM by two-electrode voltage clamp assay relative to untreated control; assay type: cell-based; conditions: Oocyte
Method in brief: (§1)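 Oocytes were injected with cRNA (α:β:γ 1:1:2) and incubated 3–4 days at 16 °C in ND96. TEVC was run in ND96 at pH 7.5, co-applying the drug at a range of concentrations with GABA EC5, with a 5–10 min washout between applications. Potentiation = (Idrug − IGABA) × 100/IGABA. Data are mean ± SEM, n ≥ 8, from at least two oocyte batches.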

[3] = target: T2, GABA-A receptor; alpha-1/beta-2/gamma-2 (Homo sapiens, UniProt P14867+P18507+P47870); test: Modulatory activity at human GABAA alpha-1-beta-2-gamma-2L receptor expressed in Xenopus laevis oocytes assessed as potentiation of GABA EC5-induced currents by two-electrode voltage clamp assay; assay type: cell-based, Oocyte; method in brief: as §1
T2 sequence (P14867 whole entry): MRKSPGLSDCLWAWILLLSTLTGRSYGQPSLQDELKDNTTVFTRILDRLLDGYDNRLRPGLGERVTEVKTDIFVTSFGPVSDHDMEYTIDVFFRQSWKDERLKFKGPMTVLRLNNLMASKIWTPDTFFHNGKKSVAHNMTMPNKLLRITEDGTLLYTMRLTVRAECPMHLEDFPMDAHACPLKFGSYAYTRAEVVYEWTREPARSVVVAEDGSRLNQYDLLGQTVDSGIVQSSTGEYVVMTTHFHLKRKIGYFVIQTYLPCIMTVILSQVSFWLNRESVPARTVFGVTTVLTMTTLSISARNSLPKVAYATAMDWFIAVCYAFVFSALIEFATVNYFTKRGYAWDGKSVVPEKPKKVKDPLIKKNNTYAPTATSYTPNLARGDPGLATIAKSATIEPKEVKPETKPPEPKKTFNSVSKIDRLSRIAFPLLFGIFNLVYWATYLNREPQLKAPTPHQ
T2 sequence (P47870 whole entry): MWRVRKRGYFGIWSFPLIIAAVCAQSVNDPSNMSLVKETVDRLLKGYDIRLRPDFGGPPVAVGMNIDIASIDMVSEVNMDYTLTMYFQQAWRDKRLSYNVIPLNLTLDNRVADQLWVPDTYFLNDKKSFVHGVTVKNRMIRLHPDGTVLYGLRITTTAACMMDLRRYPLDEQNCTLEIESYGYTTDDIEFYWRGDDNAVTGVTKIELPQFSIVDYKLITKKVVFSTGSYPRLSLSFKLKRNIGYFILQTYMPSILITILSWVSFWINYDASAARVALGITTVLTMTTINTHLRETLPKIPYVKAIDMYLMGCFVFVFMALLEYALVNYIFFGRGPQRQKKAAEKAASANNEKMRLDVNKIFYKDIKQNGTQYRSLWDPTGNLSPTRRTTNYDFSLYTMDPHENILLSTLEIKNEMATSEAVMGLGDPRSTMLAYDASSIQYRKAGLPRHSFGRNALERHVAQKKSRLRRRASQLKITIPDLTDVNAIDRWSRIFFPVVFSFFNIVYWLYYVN
T2 sequence (P18507 whole entry): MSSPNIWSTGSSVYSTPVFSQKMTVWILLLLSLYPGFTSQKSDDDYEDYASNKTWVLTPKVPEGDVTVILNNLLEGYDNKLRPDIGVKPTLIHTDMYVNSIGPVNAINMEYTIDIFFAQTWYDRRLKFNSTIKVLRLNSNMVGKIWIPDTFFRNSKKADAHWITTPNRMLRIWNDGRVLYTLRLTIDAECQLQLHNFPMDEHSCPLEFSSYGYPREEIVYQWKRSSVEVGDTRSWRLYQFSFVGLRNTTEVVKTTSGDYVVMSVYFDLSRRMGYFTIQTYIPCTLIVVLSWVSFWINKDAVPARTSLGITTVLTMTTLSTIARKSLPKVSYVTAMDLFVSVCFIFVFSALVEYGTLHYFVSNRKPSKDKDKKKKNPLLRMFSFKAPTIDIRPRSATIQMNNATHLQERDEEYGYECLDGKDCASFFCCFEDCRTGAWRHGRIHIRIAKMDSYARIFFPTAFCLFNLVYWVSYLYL

[4] = target: T1, GABA-A receptor; alpha-1/beta-2/gamma-2 (Homo sapiens); test: Modulatory activity at human GABAA alpha-1-beta-2-gamma-2L receptor expressed in Xenopus laevis oocytes assessed as potentiation of GABA EC5-induced currents at 30 uM by two-electrode voltage clamp assay relative to untreated control; assay type: cell-based; conditions: Oocyte; method in brief: as §1

Row | Activity [1] | SMILES | other results
1 | < 50% | COc1ccc([C@H]2Oc3ccc(C)cc3C[C@@H]2OC(C)=O)cc1OC | –
2 | > 50% | COc1ccc([C@@H]2Oc3cc(O)ccc3C[C@H]2OC(C)=O)cc1 | fold change (FC) [2]: 10.5
3 | < 50% | COc1ccc([C@H]2Oc3ccccc3C[C@H]2OC(C)=O)cc1 | –
4 | > 50% | COc1cc([C@@H]2Oc3ccccc3C[C@H]2OC(C)=O)cc(Br)c1OC | –
5 | > 50% | CC(=O)O[C@H]1Cc2ccccc2O[C@@H]1c1ccc2c(c1)OCO2 | –
6 | < 50% | COc1ccc([C@@H]2Oc3ccccc3C[C@@H]2OC(C)=O)cc1 | –
7 | < 50% | COc1ccc([C@@H]2Oc3cc(O)ccc3C[C@@H]2OC(C)=O)cc1 | –
8 | < 50% | COc1ccc([C@H]2Oc3cc(OCc4ccccc4)ccc3C[C@H]2OC(C)=O)cc1 | –
9 | < 50% | CC(=O)O[C@H]1Cc2ccccc2O[C@H]1c1ccc(O)cc1 | –
10 | > 50% | COc1ccc([C@@H]2Oc3cc(O)ccc3C[C@H]2OC(C)=O)cc1OC | EC50 [3]: 12.1 µM; fold change (FC) [4]: 12
11 | < 50% | COc1ccc([C@H]2Oc3ccc(OC)cc3C[C@H]2OC(C)=O)cc1 | –
12 | > 50% | CC(=O)O[C@@H]1Cc2ccccc2O[C@H]1c1ccc2c(c1)OCO2 | –
13 | < 50% | CC(=O)O[C@H]1Cc2ccccc2O[C@H]1c1ccc(OCc2ccccc2)cc1 | –
14 | < 50% | CC(=O)O[C@H]1Cc2ccccc2O[C@@H]1c1ccc(O)cc1 | –
15 | < 50% | COc1ccc([C@@H]2Oc3ccccc3C[C@@H]2OC(C)=O)cc1OC | –
16 | > 50% | COc1ccc([C@@H]2Oc3ccc(OC)cc3C[C@H]2OC(C)=O)cc1 | EC50 [3]: 15 µM
17 | < 50% | COc1ccc([C@H]2Oc3ccccc3C[C@H]2O)cc1 | –
18 | > 50% | COc1ccc([C@H]2Oc3ccccc3C[C@@H]2OC(C)=O)cc1OC | –
19 | < 50% | COc1ccc([C@H]2Oc3cc(OCc4ccccc4)ccc3C[C@@H]2OC(C)=O)cc1OC | –
20 | > 50% | COc1ccc([C@@H]2Oc3ccc(C)cc3C[C@H]2OC(C)=O)cc1OC | –
21 | < 50% | COc1ccc([C@@H]2Oc3cc(OCc4ccccc4)ccc3C[C@H]2OC(C)=O)cc1OC | –
22 | < 50% | COc1ccc([C@@H]2Oc3ccccc3C[C@H]2O)cc1 | –
23 | 700% | COc1ccc([C@@H]2Oc3ccccc3C[C@H]2OC(C)=O)cc1 | EC50 [3]: 13.7 µM; fold change (FC) [2]: 8.5
24 | < 50% | COc1ccc([C@H]2Oc3cc(O)ccc3C[C@@H]2OC(C)=O)cc1OC | –
25 | > 50% | COc1ccc([C@H]2Oc3ccccc3C[C@@H]2OC(C)=O)cc1 | –
26 | < 50% | COc1ccc([C@@H]2Oc3cc(OCc4ccccc4)ccc3C[C@H]2OC(C)=O)cc1 | –
27 | > 50% | COc1ccc([C@@H]2Oc3ccccc3C[C@H]2OC(C)=O)cc1OC | EC50 [3]: 6.68 µM; fold change (FC) [4]: 14.7
28 | < 50% | CC(=O)O[C@H]1Cc2ccccc2O[C@@H]1c1ccc(OCc2ccccc2)cc1 | –

From ChEMBL document CHEMBL1152633, “Synthesis and biological evaluation of flavan-3-ol derivatives as positive modulators of GABAA receptors” (Bioorg Med Chem, 2009)
